Compounds with a hit are over-represented: about 1.4% of the library has one in this group of screens.
HCV NS3 hel inh = blocks Hepatitis C virus NS3 helicase unwinding; NS3 helicase DNA unwinding, Cy5 molecular beacon fluorescence; hit rate 0.56% among 290,000; inhibition, % at 10.9 µM;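 active means inhibition above the mean of all tested compounds plus 3 SD, set per campaign, cut at about 35% in these data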;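 further: 0% = DMSO wells and 100% = thioflavine S control wells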
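Test system: hepatitis C virus NS3 helicase domain fragment enzyme. Also added: annealed dual-labelled DNA beacon duplex, ATP-started. Timing: 60 min unwinding reaction at 25 °C after ATP addition. Technique: Cy5 fluorescence. Measure: % inhibition of unwinding.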
core dimer inh = blocks dimerization of HCV core protein | TR-FRET GST/Flag-core106 dimerization, 1536-well | inhibition, % at 5 µM | hit rate 0.33% among 300,000 | AID 1899;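 active means inhibition above the mean of all tested compounds plus 3 SD, set per screening campaign, cut at about 45% in these data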
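assay system = GST-tagged and Flag-tagged HCV core protein residues 1-106 | controls = unlabelled core106 and no-GST-core106 wells | incubation = compound-protein-antibody incubation 4 h at 22.5 °C | probe or stimulus = Eu donor and XL665 acceptor anti-tag antibodies | read-out = % inhibition based on acceptor/donor emission ratio | signal = TR-FRET 671 and 617 nm emission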
EBNA-1 inh = blocks EBNA-1 binding to DNA; EBNA-1 DNA binding, fluorescence polarization; hit rate 0.34% among 300,000; AID 1950; inhibition, % at 14.8 µM; in the data active means inhibition above about 28%
ZTA counter = ZTA (EBV) inhibition in EBNA-1 counter-screen | ZTA-DNA binding, fluorescence polarization | hit rate 0.15% among 320,000 | P03206 | AID 2234 | inhibition, % at 11 µM; in the data active means inhibition above about 33%
Target sequence (P03206 whole entry, looked up): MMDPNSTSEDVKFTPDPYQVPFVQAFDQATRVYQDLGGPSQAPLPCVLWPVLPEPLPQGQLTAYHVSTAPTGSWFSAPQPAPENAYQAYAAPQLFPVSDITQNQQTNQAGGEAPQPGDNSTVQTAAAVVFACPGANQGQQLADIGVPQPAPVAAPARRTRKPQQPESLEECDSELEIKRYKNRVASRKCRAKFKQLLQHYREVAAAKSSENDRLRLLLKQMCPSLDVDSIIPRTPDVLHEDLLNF
UBC9 SUMO inh = inhibitors of human SUMOylation (UBC9); P63279; HTRF SUMOylation assay, SAE1/SAE2 + UBC9, in vitro; inhibition, % at 35 µM; hit rate 0.36% among 290,000; AID 2006; in the data active means inhibition above about 50%, passing the limit was not always enough
Target sequence (P63279 whole entry, looked up): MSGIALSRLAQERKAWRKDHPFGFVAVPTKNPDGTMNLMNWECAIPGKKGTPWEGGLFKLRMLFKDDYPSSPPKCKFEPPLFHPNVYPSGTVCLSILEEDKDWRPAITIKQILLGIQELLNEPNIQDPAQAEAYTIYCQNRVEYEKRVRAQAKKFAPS
EBNA-1 confirm = EBNA-1 (EBV) inhibition, confirmation | shares compounds with EBNA-1 inh | Recombinant EBNA-1 DBD, Cy5-DNA fluorescence polarization | inhibition, % at 14.8 µM | hit rate 35% among 830;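 active means mean inhibition across replicates above a set limit taken from the earlier primary screen, cut at about 28% in these data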;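 further: plate controls were EBNA-1 protein with DMSO for no effect and wells lacking EBNA-1 for full effect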
ZTA DNA inh trip = blocks Epstein-Barr virus ZTA in triplicate, EBNA-1 counter-screen. shares compounds with EBNA-1 inh. Zta-ZRE DNA binding, Cy5 fluorescence polarization. inhibition, % at 11.1 µM. 830 tested, under 10 active. AID 2328;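 active means mean inhibition over triplicates above a set limit taken from the primary EBNA-1 screen, cut at about 37% in these data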;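 further: purified full length Zta protein with Cy5 labeled ZRE DNA probe; 0% = Zta with DMSO and 100% = wells lacking Zta protein; inhibitors lower polarization by freeing the labeled DNA probe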
The depositor's hits bear a star.

How did Cc1ccccc1Nc1nc(N)nc(CSc2nc3ccccc3c(=O)n2CCCO)n1 do in these assays?
HCV NS3 hel inh: -10; core dimer inh: 1; EBNA-1 inh: 42*; ZTA counter: 9; UBC9 SUMO inh: 16; EBNA-1 confirm: -2; ZTA DNA inh trip: 6

What do the screens show for `O=c1[nH]c(CN2CCN(S(=O)(=O)c3ccc4ccccc4c3)CC2)nc2ccccc12`?
HCV NS3 hel inh: 1; core dimer inh: 9; EBNA-1 inh: 84*; ZTA counter: 23; UBC9 SUMO inh: 0; EBNA-1 confirm: 122*; ZTA DNA inh trip: 4

What do the screens show for `Cc1ccc(NC(=O)Cn2cc(S(=O)(=O)c3ccc(F)cc3)c(=O)c3cc(F)ccc32)cc1`?
HCV NS3 hel inh: 8; core dimer inh: 9; EBNA-1 inh: 29*; ZTA counter: -1; UBC9 SUMO inh: 9; EBNA-1 confirm: 47*; ZTA DNA inh trip: 0

What do the screens show for `COc1ccc(-c2c(C)c3ccc(O)cc3oc2=O)cc1`?
HCV NS3 hel inh: 0; core dimer inh: 3; EBNA-1 inh: 1; ZTA counter: 7

What do the screens show for `Cc1ccc(-n2nc3c(c2NC(=O)c2ccc4c(c2)OCO4)CSC3)cc1`?
HCV NS3 hel inh: -2; core dimer inh: 8; EBNA-1 inh: 47*; ZTA counter: 5; UBC9 SUMO inh: 12; EBNA-1 confirm: 25; ZTA DNA inh trip: 8

How did CCCCOc1ccc(C(=O)NCC(=O)NCC2CCCO2)cc1 (stereo not drawn) do in these assays?
HCV NS3 hel inh: -6; core dimer inh: -2; EBNA-1 inh: 3; ZTA counter: 5; UBC9 SUMO inh: 6

Results for CS(=O)(=O)NCc1ccccc1Br ?
ZTA counter: -1

What do the screens show for `O=C(Nc1ccc2nc3ccccc3nc2c1)c1ccccc1`?
HCV NS3 hel inh: -1; core dimer inh: -15; EBNA-1 inh: 1; ZTA counter: -1; UBC9 SUMO inh: 26

How did O=C(COC(=O)c1ccc(CNS(=O)(=O)c2ccc(F)c(Cl)c2)cc1)NC1CCCCCCC1 do in these assays?
HCV NS3 hel inh: 1; core dimer inh: 14; EBNA-1 inh: 3; ZTA counter: 1; UBC9 SUMO inh: -4

How did CCOC(=O)c1[nH]c2ccccc2c1NC(=O)c1ccc2c(c1)OCO2 do in these assays?
HCV NS3 hel inh: 3; core dimer inh: 2; EBNA-1 inh: 32*; ZTA counter: 3; UBC9 SUMO inh: 12; EBNA-1 confirm: 19; ZTA DNA inh trip: -10

Results for O=C(Nc1ccc(N2CCN(c3ncccc3C(F)(F)F)CC2)nc1)c1cccs1 ?
HCV NS3 hel inh: 6; core dimer inh: -2; EBNA-1 inh: 1; ZTA counter: -8; UBC9 SUMO inh: -21

Results for CC(=O)Nc1cccc(OCCCNC(=O)c2ccc(C(C)(C)C)cc2)c1 ?
HCV NS3 hel inh: 5; core dimer inh: -3; EBNA-1 inh: -3; ZTA counter: -6; UBC9 SUMO inh: 11

How did O=C(N/N=C/c1ccc2ccccc2c1)c1ccc(COc2ccc3c(c2)CCC3)o1 do in these assays?
HCV NS3 hel inh: 0; core dimer inh: 50*; EBNA-1 inh: 1; ZTA counter: -3; UBC9 SUMO inh: 21

How did Cc1cc(CSc2ccccc2)ccc1NC(=O)c1cccc([N+](=O)[O-])c1 do in these assays?
HCV NS3 hel inh: -4; core dimer inh: 6; EBNA-1 inh: 28*; ZTA counter: 5; UBC9 SUMO inh: -3; EBNA-1 confirm: 13; ZTA DNA inh trip: 15

How did COc1ccccc1N1CCN(C(=O)CCNC(=O)c2ccco2)CC1 do in these assays?
ZTA counter: 9

What do the screens show for `Cc1ccc(S(=O)(=O)N2CCN(C(=S)NCCc3ccccc3)CC2)cc1`?
HCV NS3 hel inh: -4; core dimer inh: 2; EBNA-1 inh: 65*; ZTA counter: -3; UBC9 SUMO inh: -24; EBNA-1 confirm: 11; ZTA DNA inh trip: -2

How did Cc1ccc2nc(-c3ccc(NC(=O)CN4C(=O)NC(C)(c5ccc(OC(F)F)cc5)C4=O)cc3)sc2c1 (stereo not drawn) do in these assays?
HCV NS3 hel inh: -12; core dimer inh: -4; EBNA-1 inh: 40*; ZTA counter: 8; UBC9 SUMO inh: 25; EBNA-1 confirm: 18; ZTA DNA inh trip: 9

How did O=C(Nc1nnc(C2=COCCO2)o1)c1cccc([N+](=O)[O-])c1 do in these assays?
HCV NS3 hel inh: 8; core dimer inh: -1; EBNA-1 inh: 9; ZTA counter: 2; UBC9 SUMO inh: 6

How did CCCCCNC(=O)C1CCC(Cn2c(=S)[nH]c3ccccc3c2=O)CC1 (stereo not drawn) do in these assays?
HCV NS3 hel inh: 2; core dimer inh: 12; EBNA-1 inh: 44*; ZTA counter: -3; UBC9 SUMO inh: 17; EBNA-1 confirm: 21; ZTA DNA inh trip: 3

How did Cc1csc2ncnc(N3CCN(C(=S)Nc4ccc(C(F)(F)F)cc4)CC3)c12 do in these assays?
HCV NS3 hel inh: -1; core dimer inh: -7; EBNA-1 inh: 47*; ZTA counter: -5; UBC9 SUMO inh: -4; EBNA-1 confirm: -1; ZTA DNA inh trip: -1

Results for COc1cc([N+](=O)[O-])ccc1NC(=O)Nn1cnnc1 ?
HCV NS3 hel inh: -5; core dimer inh: -2; EBNA-1 inh: 8; ZTA counter: 4; UBC9 SUMO inh: 14

How did O=C1N=c2ccccc2=C1c1sc(Nc2cccc(O)c2)nc1O do in these assays?
HCV NS3 hel inh: -11; core dimer inh: -8; EBNA-1 inh: -7; ZTA counter: -8; UBC9 SUMO inh: -7

Results for CS(=O)(=O)N(CC(=O)N/N=C/c1ccc(OCC(=O)N2CCOCC2)cc1)c1ccccc1Cl ?
HCV NS3 hel inh: 0; core dimer inh: -7; EBNA-1 inh: 36*; ZTA counter: -17; UBC9 SUMO inh: -6; EBNA-1 confirm: -1; ZTA DNA inh trip: -5

How did O=c1cc(CSc2nnc(NC3CCCCC3)s2)nc2sccn12 do in these assays?
HCV NS3 hel inh: -2; core dimer inh: 2; EBNA-1 inh: 1; ZTA counter: 9; UBC9 SUMO inh: 5

How did CNC(=O)c1c(NC(=O)CCS(=O)(=O)c2ccc(C)cc2)sc2c1CCN(C(=O)OC)C2 do in these assays?
core dimer inh: 0; EBNA-1 inh: 4; ZTA counter: 10

Results for COC(=O)Cc1c(C)c2ccc(OCC(=O)N3CCCC(C)C3)c(C)c2oc1=O (stereo not drawn) ?
HCV NS3 hel inh: -1; core dimer inh: 0; EBNA-1 inh: 48*; ZTA counter: -7; UBC9 SUMO inh: 22; EBNA-1 confirm: -18; ZTA DNA inh trip: -10

Results for CC(=O)c1c(C)[nH]c(C(=O)OCC(=O)NCc2cccs2)c1C ?
ZTA counter: -19

Screens from PubChem BioAssay.
